These results are taken from ChEMBL document CHEMBL3351726 (J Med Chem, 2014).

By inhibition is commonly meant the share of the control response that was lost under treatment. Broadly, the IC50 is the concentration that gives 50% inhibition. High values mean lower potency, low ones higher potency.

Data set [1] can be described thus: Retention time of the compound measured over 30 mins at flow rate of 1 mL/min by HPLC. In kind it is physicochemical. To be noted: 0.5 h. A digest of the protocol:
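Reversed-phase analytical HPLC or LC−MS on a SymmetryShield RP18 column (5 μm, 4.6 × 150 mm). Gradient 10−60% B over 30 min at 1 mL/min; A = 0.1% TFA in water, B = 0.1% TFA in acetonitrile.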

Data set [2] has as its target T1, Sodium channel protein type 9 subunit alpha (Homo sapiens, UniProt Q15858). As to the kind of experiment: Inhibition of human Nav1.7 expressed in HEK-293 cells assessed as inhibition of channel-mediated current at 1 nM by time-course experiment. Format: cell-based. The following applies: HEK293. In a few lines: (§1)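 HEK-293 cells on poly-D-lysine-coated dishes in DMEM at 37 °C, 5% CO2; recorded 12−48 h after plating. Whole-cell voltage-clamp sodium currents under continuous perfusion with extracellular solution. Compounds applied via a gravity-driven superfusion pipette array with its outlet about 100 μm from the cell.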
Target sequence in this assay (Q15858 whole entry, looked up, the tested form may be a part): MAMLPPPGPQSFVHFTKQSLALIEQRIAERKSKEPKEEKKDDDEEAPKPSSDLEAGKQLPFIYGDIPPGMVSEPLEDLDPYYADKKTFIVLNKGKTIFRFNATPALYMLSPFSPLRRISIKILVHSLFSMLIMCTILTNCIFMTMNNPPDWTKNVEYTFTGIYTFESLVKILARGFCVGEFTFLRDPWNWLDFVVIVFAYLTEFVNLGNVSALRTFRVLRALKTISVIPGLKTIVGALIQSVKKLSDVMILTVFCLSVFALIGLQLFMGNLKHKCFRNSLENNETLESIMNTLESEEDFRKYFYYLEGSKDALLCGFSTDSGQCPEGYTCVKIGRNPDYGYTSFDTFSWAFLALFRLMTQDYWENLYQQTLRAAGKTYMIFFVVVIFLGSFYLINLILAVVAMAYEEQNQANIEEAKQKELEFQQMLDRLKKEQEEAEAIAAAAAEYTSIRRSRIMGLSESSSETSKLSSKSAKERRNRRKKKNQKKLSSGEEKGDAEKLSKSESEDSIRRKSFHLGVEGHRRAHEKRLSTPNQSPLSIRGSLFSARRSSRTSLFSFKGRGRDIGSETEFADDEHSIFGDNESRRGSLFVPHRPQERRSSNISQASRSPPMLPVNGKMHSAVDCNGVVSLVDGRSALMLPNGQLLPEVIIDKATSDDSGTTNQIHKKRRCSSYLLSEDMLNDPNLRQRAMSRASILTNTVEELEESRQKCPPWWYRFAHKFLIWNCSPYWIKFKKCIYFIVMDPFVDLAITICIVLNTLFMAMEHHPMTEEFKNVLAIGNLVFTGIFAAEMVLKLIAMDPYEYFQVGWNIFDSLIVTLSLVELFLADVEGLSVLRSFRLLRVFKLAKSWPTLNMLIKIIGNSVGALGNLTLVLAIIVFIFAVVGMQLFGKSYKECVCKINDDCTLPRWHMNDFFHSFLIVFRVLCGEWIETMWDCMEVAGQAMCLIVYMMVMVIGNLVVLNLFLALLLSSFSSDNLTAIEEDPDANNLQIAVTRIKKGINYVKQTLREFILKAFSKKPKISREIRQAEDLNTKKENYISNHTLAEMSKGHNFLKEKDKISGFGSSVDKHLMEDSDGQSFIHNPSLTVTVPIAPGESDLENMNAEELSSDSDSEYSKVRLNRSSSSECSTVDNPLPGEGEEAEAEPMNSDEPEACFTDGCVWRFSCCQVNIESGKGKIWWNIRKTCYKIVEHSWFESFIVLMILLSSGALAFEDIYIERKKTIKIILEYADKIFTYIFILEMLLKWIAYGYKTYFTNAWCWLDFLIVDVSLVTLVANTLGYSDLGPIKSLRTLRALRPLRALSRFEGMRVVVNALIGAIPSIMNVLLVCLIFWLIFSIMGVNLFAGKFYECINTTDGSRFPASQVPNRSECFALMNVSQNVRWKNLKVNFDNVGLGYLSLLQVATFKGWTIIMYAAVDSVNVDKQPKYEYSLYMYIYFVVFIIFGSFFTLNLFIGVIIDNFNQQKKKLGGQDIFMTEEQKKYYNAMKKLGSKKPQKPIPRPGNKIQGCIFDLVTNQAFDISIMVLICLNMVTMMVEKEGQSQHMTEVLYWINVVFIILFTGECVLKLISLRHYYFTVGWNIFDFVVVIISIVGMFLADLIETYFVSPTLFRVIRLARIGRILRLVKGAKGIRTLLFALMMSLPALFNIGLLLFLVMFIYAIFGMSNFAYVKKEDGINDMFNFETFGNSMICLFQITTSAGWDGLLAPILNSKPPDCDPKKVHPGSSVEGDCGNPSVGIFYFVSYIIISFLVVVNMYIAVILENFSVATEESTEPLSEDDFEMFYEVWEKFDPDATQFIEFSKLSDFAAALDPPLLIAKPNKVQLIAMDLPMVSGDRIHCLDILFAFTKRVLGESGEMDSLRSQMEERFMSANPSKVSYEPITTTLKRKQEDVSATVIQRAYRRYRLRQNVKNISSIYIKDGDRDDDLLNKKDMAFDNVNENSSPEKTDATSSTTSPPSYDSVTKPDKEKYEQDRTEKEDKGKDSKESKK

Data set [3] addresses T1, Sodium channel protein type 9 subunit alpha. As to the kind of experiment: Inhibition of human Nav1.7 expressed in HEK-293 cells assessed as inhibition of channel-mediated current at 1 nM followed by wash-out and compound treatment at 0.1 nM by time-course experiment relative to initial peak amplitude. Format: cell-based. The following applies: HEK293. A digest of the protocol:
as §1
Target sequence in this assay (Q15858 whole entry, looked up, the tested form may be a part): as above

Data set [4] shares this target. As to the kind of experiment: Inhibition of human Nav1.7 expressed in HEK-293 cells at -130 to -110 mV holding potential by whole-cell voltage clamp analysis. In kind it is cell-based, HEK293.
Target sequence in this assay (Q15858 whole entry, the tested form may be a part): as the sequence (Q15858 whole entry, looked up, the tested form may be a part) above
Data set [5] deals with HEK293. As to the kind of experiment: Selectivity ratio of IC50 for rat Nav1.2 expressed in HEK-293 cells to IC50 for human Nav1.7 expressed in HEK-293 cells. In kind it is cell-based.
Data set [6] can be described thus: Retention time of the compound measured over 6 mins at flow rate of 0.5 mL/min by HPLC. The following applies: 0.1 h. In kind it is physicochemical.
A short description of data set [7]: Retention time of the compound measured over 15 mins at flow rate of 1 mL/min by HPLC.

The source made the active and inactive calls. The calls are words filed in the database; no cut-off is given here. Residues, ends and D or L forms follow the SMILES beside them.

For the compound `CNC(=O)[C@H](Cc1c[nH]c2ccccc12)NC(=O)[C@H](CC(C)C)NC(=O)[C@H](CCCCN)NC(=O)[C@H](CCCCN)NC(=O)[C@H](CCCCN)NC(=O)[C@@H]1CSSC[C@@H]2NC(=O)[C@H](CCCCN)NC(=O)[C@H](CCCNC(=N)N)NC(=O)[C@H](CCC(=O)O)NC(=O)[C@H](CO)NC(=O)[C@H](CC(=O)O)NC(=O)[C@@H]3CSSC[C@H](NC(=O)[C@H](C(C)C)NC(=O)[C@H](CCSC)NC(=O)CNC(=O)[C@H](CCC(=O)O)NC(=O)[C@H](CSSC[C@H](NC(=O)[C@@H](N)Cc4ccc(O)cc4)C(=O)N[C@@H](CCC(N)=O)C(=O)N[C@@H](CCCCN)C(=O)N[C@@H](Cc4c[nH]c5ccccc45)C(=O)N[C@@H](CCSC)C(=O)N[C@@H](Cc4c[nH]c5ccccc45)C(=O)N[C@@H]([C@@H](C)O)C(=O)N3)NC2=O)C(=O)N[C@@H](CCCNC(=N)N)C(=O)N[C@@H](CC(C)C)C(=O)N[C@@H](Cc2c[nH]c3ccccc23)C(=O)N1`, the Retention_time came out at 12.44 min in data set [1] and 2.52 min in data set [6]. Besides, the inhibition result in data set [2] was “Active”. For the same compound, in data set [3], the inhibition is 80%. In data set [4], this compound registered an IC50 of 0.042 nM. Further, the Ratio IC50 in data set [5] was 83.
Regarding `COC(=O)[C@H](Cc1c[nH]c2ccccc12)NC(=O)[C@H](CC(C)C)NC(=O)[C@H](CCCCN)NC(=O)[C@H](CCCCN)NC(=O)[C@H](CCCCN)NC(=O)[C@@H]1CSSC[C@@H]2NC(=O)[C@H](CCCCN)NC(=O)[C@H](CCCNC(=N)N)NC(=O)[C@H](CCC(=O)O)NC(=O)[C@H](CO)NC(=O)[C@H](CC(=O)O)NC(=O)[C@@H]3CSSC[C@H](NC(=O)[C@H](C(C)C)NC(=O)[C@H](CCSC)NC(=O)CNC(=O)[C@H](CCC(=O)O)NC(=O)[C@H](CSSC[C@H](NC(=O)[C@@H](N)Cc4ccc(O)cc4)C(=O)N[C@@H](CCC(N)=O)C(=O)N[C@@H](CCCCN)C(=O)N[C@@H](Cc4c[nH]c5ccccc45)C(=O)N[C@@H](CCSC)C(=O)N[C@@H](Cc4c[nH]c5ccccc45)C(=O)N[C@@H]([C@@H](C)O)C(=O)N3)NC2=O)C(=O)N[C@@H](CCCNC(=N)N)C(=O)N[C@@H](CC(C)C)C(=O)N[C@@H](Cc2c[nH]c3ccccc23)C(=O)N1`, the figures for the Retention_time in data set [1] and in data set [6] were 13.17 min and 2.93 min, respectively. For the same compound, the IC50 in data set [4] came out at 0.6 nM. Also, the Ratio IC50 in data set [5] worked out at 5.
The like results for `CSCC[C@@H]1NC(=O)CNC(=O)[C@H](CCC(=O)O)NC(=O)[C@@H]2CSSC[C@H](NC(=O)[C@@H](N)Cc3ccc(O)cc3)C(=O)N[C@@H](CCC(N)=O)C(=O)N[C@@H](CCCCN)C(=O)N[C@@H](Cc3c[nH]c4ccccc34)C(=O)N[C@@H](CCSC)C(=O)N[C@@H](Cc3c[nH]c4ccccc34)C(=O)N[C@@H]([C@@H](C)O)C(=O)N[C@H]3CSSC[C@H](NC(=O)[C@H](C(C)C)NC1=O)C(=O)N[C@@H](CCCNC(=N)N)C(=O)N[C@@H](CC(C)C)C(=O)N[C@@H](Cc1c[nH]c4ccccc14)C(=O)N[C@H](C(=O)N[C@@H](CCCCN)C(=O)N[C@@H](CCCCN)C(=O)N[C@@H](CCCCN)C(=O)N[C@@H](CC(C)C)C(=O)N[C@@H](Cc1c[nH]c4ccccc14)C(=O)Nc1ccccc1)CSSC[C@H](NC(=O)[C@H](CCCCN)NC(=O)[C@H](CCCNC(=N)N)NC(=O)[C@H](CCC(=O)O)NC(=O)[C@H](CO)NC(=O)[C@H](CC(=O)O)NC3=O)C(=O)N2` were, in that order, 14.13 min, 2.57 min, 0.8 nM and 4.
As to `CSCC[C@@H]1NC(=O)[C@H](Cc2c[nH]c3ccccc23)NC(=O)[C@H](CCCCN)NC(=O)[C@H](CCC(N)=O)NC(=O)[C@@H](NC(=O)[C@@H](N)Cc2ccc(O)cc2)CSSC[C@@H]2NC(=O)[C@@H]3CSSC[C@@H](C(=O)N[C@@H](CCCCN)C(=O)N[C@@H](CCCCN)C(=O)N[C@@H](CCCCN)C(=O)N[C@@H](CC(C)C)C(=O)N[C@@H](Cc4c[nH]c5ccccc45)C(=O)O)NC(=O)[C@H](Cc4c[nH]c5ccccc45)NC(=O)[C@H](CC(C)C)NC(=O)[C@H](CCC(=O)O)NC(=O)[C@H](CSSC[C@H](NC(=O)[C@H]([C@@H](C)O)NC(=O)[C@H](Cc4c[nH]c5ccccc45)NC1=O)C(=O)N[C@@H](CC(=O)O)C(=O)N[C@@H](CO)C(=O)N[C@@H](CCC(=O)O)C(=O)N[C@@H](CCCNC(=N)N)C(=O)N[C@@H](CCCCN)C(=O)N3)NC(=O)[C@H](C(C)C)NC(=O)[C@H](Cc1ccc(O)cc1)NC(=O)CNC(=O)[C@H](CCC(=O)O)NC2=O`, the Retention_time in data set [1] turned out to be 14.36 min; in data set [7] it was 9.09 min. The compound further gave an IC50 in data set [4] of more than 3000 nM.
Taken in the same sequence, the figures for `CSCC[C@@H]1NC(=O)[C@H](Cc2c[nH]c3ccccc23)NC(=O)[C@H](CCCCN)NC(=O)[C@H](CCC(N)=O)NC(=O)[C@@H](NC(=O)[C@@H](N)Cc2ccc(O)cc2)CSSC[C@@H]2NC(=O)[C@@H]3CSSC[C@@H](C(=O)N[C@@H](CCCCN)C(=O)N[C@@H](CCCCN)C(=O)N[C@@H](CCCCN)C(=O)N[C@@H](CC(C)C)C(=O)N[C@@H](Cc4c[nH]c5ccccc45)C(=O)O)NC(=O)[C@H](Cc4c[nH]c5ccccc45)NC(=O)[C@H](CC(C)C)NC(=O)[C@H](CCCNC(=N)N)NC(=O)[C@H](CSSC[C@H](NC(=O)[C@H]([C@@H](C)O)NC(=O)[C@H](Cc4c[nH]c5ccccc45)NC1=O)C(=O)N[C@@H](CC(=O)O)C(=O)N[C@@H](CCC(=O)O)C(=O)N[C@@H](CCC(=O)O)C(=O)N[C@@H](CCCNC(=N)N)C(=O)N[C@@H](CCCCN)C(=O)N3)NC(=O)[C@H](C(C)C)NC(=O)[C@H](CC(C)C)NC(=O)CNC(=O)[C@H](CCC(=O)O)NC2=O` (HELM PEPTIDE1{Y.C.Q.K.W.M.W.T.C.D.E.E.R.K.C.C.E.G.L.V.C.R.L.W.C.K.K.K.L.W}$PEPTIDE1,PEPTIDE1,2:R3-16:R3|PEPTIDE1,PEPTIDE1,9:R3-21:R3|PEPTIDE1,PEPTIDE1,15:R3-25:R3$$$V2.0) were 14.78 min, 8.66 min and 293 nM.
Taken in the same sequence, the figures for `CC[C@H](C)[C@H](NC(=O)[C@@H](NC(=O)[C@H](CCCCN)NC(=O)[C@H](CCCCN)NC(=O)[C@H](CCCCN)NC(=O)[C@@H]1CSSC[C@@H]2NC(=O)[C@H](CCCCN)NC(=O)[C@H](CCCNC(=N)N)NC(=O)[C@H](C)NC(=O)[C@H](CO)NC(=O)[C@H](CC(=O)O)NC(=O)[C@@H]3CSSC[C@H](NC(=O)[C@H](C(C)C)NC(=O)[C@H](CC(C)C)NC(=O)CNC(=O)[C@H](CCC(=O)O)NC(=O)[C@H](CSSC[C@H](NC(=O)[C@@H](N)Cc4ccc(O)cc4)C(=O)N[C@@H](CCC(N)=O)C(=O)N[C@@H](CCCCN)C(=O)N[C@@H](Cc4c[nH]c5ccccc45)C(=O)N[C@@H](CCSC)C(=O)N[C@@H](Cc4c[nH]c5ccccc45)C(=O)N[C@@H]([C@@H](C)O)C(=O)N3)NC2=O)C(=O)N[C@@H](CCCNC(=N)N)C(=O)N[C@@H](CC(C)C)C(=O)N[C@@H](Cc2c[nH]c3ccccc23)C(=O)N1)C(C)C)C(=O)O` (HELM PEPTIDE1{Y.C.Q.K.W.M.W.T.C.D.S.A.R.K.C.C.E.G.L.V.C.R.L.W.C.K.K.K.V.I}$PEPTIDE1,PEPTIDE1,2:R3-16:R3|PEPTIDE1,PEPTIDE1,9:R3-21:R3|PEPTIDE1,PEPTIDE1,15:R3-25:R3$$$V2.0) were 14.79 min, 9 min and 4 nM.
`[H][C@]12CSSC[C@@H](C(=O)N[C@@H](CCCCN)C(=O)N[C@@H](CCCCN)C(=O)N[C@@H](CC(C)C)C(=O)N[C@@H](Cc3c[nH]c4ccccc34)C(=O)O)NC(=O)[C@H](Cc3c[nH]c4ccccc34)NC(=O)[C@H](CC(C)C)NC(=O)[C@H](CCCNC(=N)N)NC(=O)[C@]3([H])CSSC[C@]([H])(NC(=O)[C@]([H])([C@@H](C)O)NC(=O)[C@H](Cc4c[nH]c5ccccc45)NC(=O)[C@H](CCSC)NC(=O)[C@H](Cc4c[nH]c5ccccc45)NC(=O)[C@H](CCCCN)NC(=O)[C@H](CCC(N)=O)NC(=O)[C@@H](NC(=O)[C@@H](N)Cc4ccc(O)cc4)CSSC[C@]([H])(NC1=O)C(=O)N[C@@H](CCC(=O)O)C(=O)NCC(=O)N[C@@H](CC(C)C)C(=O)N[C@@H](C(C)C)C(=O)N3)C(=O)N[C@@H](CC(=O)O)C(=O)N[C@@H](CO)C(=O)N[C@@H](C)C(=O)N[C@@H](CCCNC(=N)N)C(=O)N[C@@H](CCCCN)C(=O)N2` (HELM PEPTIDE1{Y.C.Q.K.W.M.W.T.C.D.S.A.R.K.C.C.E.G.L.V.C.R.L.W.C.K.K.L.W}$PEPTIDE1,PEPTIDE1,2:R3-16:R3|PEPTIDE1,PEPTIDE1,9:R3-21:R3|PEPTIDE1,PEPTIDE1,15:R3-25:R3$$$V2.0): the values for the Retention_time in data set [1] and in data set [7] were 15.35 min and 9.25 min, respectively. Besides, the IC50 in data set [4] worked out at 67 nM. Moreover, the Ratio IC50 in data set [5] was determined as 1.
